A selection: hits, their analogues and other compounds. The true share with any hit is near 2.6%.
DENV2 CPE – inhibitors of DENV2 cytopathic effect, primary screen, cell-based, plate reader, single concentration | DENV2-infected cells, cytopathic effect rescue | CPE inhibition, % at 9.99 µM | 350,000 compounds, 1.7% hits; in the data active = CPE inhibition above about 20%, passing the limit was not always enough; tested in BHK-21 cells;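 note: 0% = median of neutral control wells and 100% = median of positive control wells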
INS-1E GSIS act – GLuc luminescence reporter in INS-1E cells, primary screen for activators of glucose-dependent secretion of insulin; activation, % at 16.6 µM; INS-1E GLuc reporter insulin secretion, 2-3 h; 370,000 compounds, 0.61% hits;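 active = lowest replicate activation of at least 40%, so every replicate reaches that level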;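 note: 0% = median of neutral control wells and 100% = median of IBMX positive control wells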
ERAP1 HTS inh – human ERAP1 aminopeptidase inhibitors, primary screen, biochemical, single point, plate reader; Endoplasmic reticulum aminopeptidase 1 (Homo sapiens), Q9NZ08; recombinant ERAP1, Leu-AMC fluorescence, 60 min; inhibition, % at 10.7 µM; 340,000 compounds, 0.15% hits;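 active = mean replicate inhibition of at least 30%, or all replicates individually reaching that 30% level; inactive = mean below 30% and not every replicate reaching it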;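 note: 0% = neutral control wells and 100% = L-leucinethiol positive control wells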
miR122 inh – miR-122 Renilla sensor signal increase in Huh7, primary screen, miR-122 inhibitor project, cell-based, single point, plate reader; Huh7 miR-122 Renilla luciferase sensor, 48 h; neutral wells = 0, positive control = 100; activation (reporter increase), % at 12.5 µM; 340,000 compounds, 0.3% hits; AID 602342, 2012;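 active = mean replicate activation score at least 90 and every replicate individually at or above 90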;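 note: higher luciferase means less miR-122 activity so hits act as miR-122 inhibitors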
E-selectin induc – E-selectin induction in HUVECs, primary screen, imaging, HUVEC, immunofluorescence imaging, single point; P16581; normalized: neutral wells 0, TNF-alpha wells 100; activation, % at 7.58 µM; 260,000 compounds, 0.37% hits; AID 686992, 2013;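 active = mean E-selectin-positive cell signal at least 10% of the positive control, reached in at least 60% of replicates, without over 20% cell loss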
Target sequence (P16581 whole entry, looked up): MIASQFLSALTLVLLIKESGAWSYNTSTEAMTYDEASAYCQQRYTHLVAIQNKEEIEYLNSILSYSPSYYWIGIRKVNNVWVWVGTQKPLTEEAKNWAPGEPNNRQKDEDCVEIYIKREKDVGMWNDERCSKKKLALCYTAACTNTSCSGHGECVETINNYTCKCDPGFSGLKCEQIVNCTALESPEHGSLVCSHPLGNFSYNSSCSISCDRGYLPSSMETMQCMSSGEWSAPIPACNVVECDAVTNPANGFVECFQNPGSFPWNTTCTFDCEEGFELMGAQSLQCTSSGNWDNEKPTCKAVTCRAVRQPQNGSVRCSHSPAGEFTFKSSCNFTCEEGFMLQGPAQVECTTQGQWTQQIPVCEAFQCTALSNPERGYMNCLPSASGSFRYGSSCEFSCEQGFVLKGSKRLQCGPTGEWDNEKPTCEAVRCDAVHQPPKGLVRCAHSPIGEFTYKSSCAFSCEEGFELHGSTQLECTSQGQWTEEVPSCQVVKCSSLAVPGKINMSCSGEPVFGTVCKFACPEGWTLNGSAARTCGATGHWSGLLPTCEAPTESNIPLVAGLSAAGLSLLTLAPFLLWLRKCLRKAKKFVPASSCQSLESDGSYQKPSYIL
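Material: HUVEC primary endothelial cells; Amount: 3,000 cells per well; Dosing: single concentration; Medium: EGM-2 growth medium on 0.1% gelatin-coated wells; Read-out basis: percent E-selectin-positive cells; Signal: immunofluorescence imaging; Control set: TNF-alpha, DMSO.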
CFTR F508del cor – F508del CFTR correction, initial screen, CFBE line, single point; CFBE cells, YFP halide quenching; stimulated with forskolin plus potentiator P3; % fluorescence drop versus neutral controls; activity (quench increase), % at 7.58 µM; 350,000 compounds, 0.36% hits;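 active = mean added fluorescence quench of at least 8% versus neutral control, with both replicates also reaching 8%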;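 note: cells transiently co-express mutant CFTR-F508del with the halide-sensitive YFP; corrector assay measuring rescue of mutant channel to the surface after 24 h compound exposure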
* marks the source's active call; other numbers are inactive results; ? = inconclusive; / = no result shown; ! = not active in a repeat; [ ] = another dose, or the depositor's remark.

SMILES	DENV2 CPE	INS-1E GSIS act	ERAP1 HTS inh	miR122 inh	E-selectin induc	CFTR F508del cor
Cc1noc(C)c1S(=O)(=O)Nc1ccc2c(c1)C(=O)N([C@@H](C)CO)C[C@H](C)[C@H](CN(C)Cc1ccc(C(=O)O)cc1)OCCCC[C@@H](C)O2	50*	-2	-5	8[16.7 µM]	0	0
C[C@@H]1CN([C@@H](C)CO)C(=O)c2cc(C#Cc3cccnc3)cnc2O[C@@H]1CN(C)C	-2	14	-2	8[16.7 µM]	0	0
Cc1ccc(S(=O)(=O)N(C)C[C@H]2OCCCC[C@H](C)Oc3ccc(NS(C)(=O)=O)cc3C(=O)N([C@H](C)CO)C[C@@H]2C)cc1	0	3	2	7[16.7 µM]	0	-2
CCOc1ccc(NC(=O)C2CC(=O)N(CCc3ccccc3)C2)cc1OC (stereo not drawn)	89*	-1	-3	7	/	0
COc1ccc(NC(=O)Nc2ccc3c(c2)C(=O)N([C@H](C)CO)C[C@H](C)[C@@H](CN(C)C(=O)NC2CCCCC2)O3)cc1	39*!	8	0	5[16.7 µM]	0	0
C[C@@H]1CN([C@H](C)CO)C(=O)c2cc(NC(=O)Nc3ccc4c(c3)OCO4)ccc2O[C@@H]1CN(C)Cc1ccc2c(c1)OCO2	-5	-12	-3	6[16.7 µM]	0	2
O=C(NCCN1CCOCC1)c1ccc(/C=C2\Sc3ccccc3N(Cc3ccccc3F)C2=O)cc1	-5	14	-2	-1	/	1
C[C@@H]1CN([C@H](C)CO)C(=O)c2cc(NC(=O)CCCCCC(=O)Nc3ccccc3N)ccc2O[C@@H]1CN(C)C(=O)Nc1ccc2c(c1)OCO2	6	10	1	-3[16.7 µM]	100*	3
O=C(Cc1ccccn1)N1CC(=O)N2[C@H](C1)[C@@H](c1ccc(C#CC3CCCC3)cc1)[C@@H]2CO	-11	8	2	/	0	4
Cn1nc(CC#N)c2c(=N)n(N)cnc21	11	24	-7	7	0	2
C[C@H](CO)N1C[C@H](C)[C@H](CN(C)S(C)(=O)=O)Oc2ccc(NS(=O)(=O)c3ccccc3)cc2CC1=O	19	9	0	-1[16.7 µM]	0	-1
CCCC(=O)Nc1c(C(=O)OCC)oc2ccccc12	-1	41*	-1	1	3	0
Cc1ccc(S(=O)(=O)N(C)C[C@H]2OCCCC[C@H](C)Oc3ccc(NS(=O)(=O)c4c(C)noc4C)cc3C(=O)N([C@@H](C)CO)C[C@H]2C)cc1	49*	10	-4	-6[16.7 µM]	/	1
Cc1ccc(/C=C/C(=O)O)cc1S(=O)(=O)NCCO	/	37	/	-3	/	/
COC(=O)[C@@H]1[C@@H](CO)[C@@H]2Cn3c(ccc(-c4cccc(OC)c4)c3=O)[C@@H]2N1CC1CC1	-9	-3	-2	-3[16.7 µM]	0	-2
CO[C@@H](CN(C)C(=O)c1cnccn1)[C@H](C)CN([C@H](C)CO)S(=O)(=O)c1ccc(F)cc1	2	-12	0	/	0	1
C[C@@H]1CN([C@@H](C)CO)C(=O)c2cc(NC(=O)Cn3cnnn3)ccc2O[C@@H]1CN(C)Cc1ccc(C(=O)Nc2ccccc2N)cc1	7	8	-2	-4[16.7 µM]	0	-2
CO[C@H](CN(C)C(=O)C1CCOCC1)[C@H](C)CN(C(=O)Nc1ccc(F)cc1)[C@@H](C)CO	-5	9	0	/	0	-1
O=S(=O)(Nc1cccc(Oc2cnccn2)c1)c1ccc(F)cc1	1	12	-1	4	40*	3
CCn1c(SCC(=O)Nc2ccc(N3CCOCC3)cc2)nnc1-c1ccc(OC)cc1	0	5	1	142*	/	-1
O=C(/C=C/[C@H]1O[C@@H](n2ccc(=O)[nH]c2=O)[C@H](O)[C@@H]1O)NCc1cccs1	23*	/	-1	-7	/	1
CCOC(=O)CCNC(=O)N1CCCC(C(=O)c2cccc(OC(C)C)c2)C1 (stereo not drawn)	-5	48*	-4	/	0	-1
COc1ccc2c3c(n(C)c2c1)[C@H](CO)N(Cc1cccc(Cl)c1)CC31CCN(C(C)=O)CC1	16	9	5	/	0	2
C[C@@H]1CN([C@H](C)CO)C(=O)c2cc(NC(=O)Nc3cccc4ccccc34)ccc2O[C@@H]1CN(C)C(=O)Nc1ccc(F)cc1	25*	7	0	-6[16.7 µM]	0	2
O=S(=O)(NCCc1ccncc1)c1ccc(F)cc1	13	10	4	/	0	1
SMILES	DENV2 CPE	INS-1E GSIS act	ERAP1 HTS inh	miR122 inh	E-selectin induc	CFTR F508del cor
O=C(NC1CCCC1)c1cc(-c2ccccc2O)on1	2	3	0	-4	47*	0
Cc1cc(C(=O)N[C@@H](c2ccccc2)[C@]2(C)C[C@H]2[C@@H](C)C(=O)Nc2ccc3ccccc3c2)no1	77*	1	-3	1	0	3
Cc1ccc(-c2n[nH]c(=O)c3ccccc23)cc1S(=O)(=O)NCCN1CCOCC1	/	37	/	?	/	/
O=C(NCC1CCCCC1)[C@H]1[C@H](CO)[C@H]2Cn3c(cccc3=O)[C@@H]1N2CCc1ccccc1	109*	-9	0	/	0	/
O=S(=O)(Nc1ccc(Cl)cn1)c1ccc(Cl)cc1	-2	-3	-7	/	0	-2
O=C(c1ccc2c(c1)OCO2)N1CC(=O)N2[C@H](C1)[C@H](c1ccc(C#Cc3ccccc3)cc1)[C@@H]2CO	50*	8	3	/	0	1
CO[C@H]1CN(C)C(=O)c2cc(NC(=O)c3ccc4c(c3)OCO4)ccc2OC[C@@H](C)NC[C@@H]1C	4	14	-4	/	9	-4
CC=Cc1ccc2n(c1=O)C[C@H]1[C@H](CO)[C@@H](C(=O)NC3CCC3)[C@@H]2N1C(=O)c1cnccn1 (mixture of isomers)	-5	1	/	/	0	3
CCCNC(=O)C[C@H]1CC[C@@H]2[C@@H](COc3ccc(NC(=O)c4cscn4)cc3C(=O)N2C)O1	4	-2	4	-27[16.7 µM]	0	2
Cn1c(=O)c(=O)n(C)c2cc(S(=O)(=O)N3CCN(c4ccc(F)cc4)CC3)ccc21	/	51*	/	-1	0	/
Cn1cnc(S(=O)(=O)N2CCCCN3[C@H](C2)[C@@H](c2ccc(-c4ccccc4)cc2)[C@@H]3CO)c1	6	10	-1	11[16.7 µM]	0	2
COc1ccc(S(=O)(=O)Nc2ccc3c(c2)C(=O)N([C@@H](C)CO)C[C@@H](C)[C@H](CN(C)S(=O)(=O)c2ccc(F)cc2)O3)cc1	-2	-5	0	-1[16.7 µM]	0	1
C[C@@H]1CCCCO[C@H](CN(C)C(=O)C2CCCCC2)[C@@H](C)CN([C@@H](C)CO)C(=O)c2cc(NC(=O)Nc3ccc(F)cc3)ccc2O1	47*	-23	3	-11[16.7 µM]	0	2
CC(O)(Cc1cccnc1)c1cccs1 (stereo not drawn)	77*	24	-1	/	0	0
Cc1ccnc(NS(=O)(=O)c2ccc(NC(=O)Cc3ccccc3)cc2)n1	/	28	/	-3	/	/
O=S1(=O)CCOC[C@H](Cc2ccccc2)N1Cc1cccc(F)c1	32*	5	/	-1	0	0
Cc1cnc(NC(=O)CN2CCN(c3ccccn3)CC2)s1	/	0	7	177*	/	/
Cc1noc(C)c1S(=O)(=O)Nc1ccc2c(c1)C(=O)N([C@@H](C)CO)C[C@@H](C)[C@H](CN(C)S(=O)(=O)c1cn(C)cn1)OCCCC[C@@H](C)O2	37*	-13	1	-7[16.7 µM]	/	-4

Compound activity (PubChem)
